Compound activity from PubChem.
CR mimetic SO: yeast age-related superoxide inhibition as caloric restriction mimetic | 0.18% of 330,000 active | superoxide response (% of plate mean), % at 10 µM | S. cerevisiae aged cells, superoxide DHE fluorescence; hits give low values;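 active means superoxide response under a set limit, about three screen SD below normal, cut at about 65% in these data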;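 further: yeast aged for seven days with compound at 30 °C before DHE staining; 100% = average MFI of all compound-treated wells on the plate with controls excluded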
Hep lipid drop: modulators of hepatic lipid droplet formation; AML12 mouse hepatocytes, oleate lipid droplets, BODIPY imaging; inhibition, % at 6.5 µM; 0.4% of 240,000 active; AID 1656;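 active means lipid droplet intensity inhibited by at least 50%, with more than 500 cells counted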
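Material – AML12 mouse liver cells · Also added – oleate loading, 100 µM · Compound dosing – 6.5 µM single-point dosing · Times – overnight treatment with compound plus oleate · Measured by – fluorescence imaging, 20x objective, two fields per well · Read-out – percent inhibition of filter-corrected integrated lipid droplet intensity per well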
SR-BI DiI inh: blocks mouse SR-BI lipid uptake from DiI-HDL; ldlA[mSR-BI] CHO cells, DiI-HDL uptake fluorescence, 3 h; inhibition, % at 12.5 µM; 0.96% of 320,000 active; AID 488896;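 active means mean replicate inhibition of at least 70% and a set share of replicates each scoring 70 or more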;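 further: 0% = median of neutral control wells and 100% = median of positive control wells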
Target sequence (Q61009 whole entry, looked up): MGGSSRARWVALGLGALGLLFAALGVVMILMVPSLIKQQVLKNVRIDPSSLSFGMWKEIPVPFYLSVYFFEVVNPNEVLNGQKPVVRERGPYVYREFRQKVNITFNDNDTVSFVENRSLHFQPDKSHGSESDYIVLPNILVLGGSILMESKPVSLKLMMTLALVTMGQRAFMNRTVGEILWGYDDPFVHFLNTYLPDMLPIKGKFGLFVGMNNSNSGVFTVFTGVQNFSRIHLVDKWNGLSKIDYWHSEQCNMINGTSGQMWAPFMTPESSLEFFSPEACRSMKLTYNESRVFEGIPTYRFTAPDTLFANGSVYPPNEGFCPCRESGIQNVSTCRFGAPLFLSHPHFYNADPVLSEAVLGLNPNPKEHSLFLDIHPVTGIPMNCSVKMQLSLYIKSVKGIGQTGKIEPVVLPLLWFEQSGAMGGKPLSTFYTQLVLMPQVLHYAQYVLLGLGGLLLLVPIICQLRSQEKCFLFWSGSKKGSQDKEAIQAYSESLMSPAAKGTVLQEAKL
SMARCA2 activ: activators of SMARCA2 function; MG213 cells, MMTV-luciferase reporter, dexamethasone, overnight; activation, % at 9.1 µM; 1% of 370,000 active; in the data active means activation above about 7.8%;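 further: 0% = vehicle wells and 100% = reference activator wells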
AHR activator: activates the human aryl hydrocarbon receptor | P35869 | AHR-responsive luciferase reporter cells, luminescence | activation, % at 5 µM | 2.5% of 320,000 active; in the data active means activation above about 47%;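 further: 0% = vehicle wells and 100% = reference agonist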
SR-BI DiI-HDL act: activators of SR-BI mediated HDL lipid uptake | CHO ldlA[mSR-BI] cells, DiI-HDL uptake fluorescence, 3 h; 100 = double the neutral-control signal | activation, % at 12.5 µM | 0.096% of 320,000 active | AID 504775;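 active means mean replicate activation of at least 60% and every replicate at or above 60%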;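 further: 0% = median plate neutral-control signal and 100% = twice that signal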
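Assay system: LDL receptor-deficient CHO ldlA cells overexpressing murine SR-BI / Medium: BSA-supplemented, HEPES-buffered Ham's F12, pH 7.4 / Probe or stimulus: DiI-labelled HDL at 10 µg/mL final / Timing: compound with DiI-HDL co-incubation, 3 h at 37 °C / Technique: bottom-read cell fluorescence after medium removal, ex 550/em 595 nm / Measure: HDL uptake via cellular fluorescence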
AHR act confirm: human AHR activation, confirmation; 87% of 2,300 active; AID 2845; activation, % at 9 µM; human cells, AHR-responsive luciferase reporter, luminescence; shares compounds with AHR activator; in the data active means activation above about 49%;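 further: HepG2 hepatoma cells carrying a DRE-driven firefly luciferase reporter; 0% = vehicle wells and 100% = reference agonist wells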
PXR counter: counter-screen for AHR activators: human PXR activators; shares compounds with AHR activator; cell-based PXR reporter, luciferase luminescence; activation, % at 11.6 µM; 88% of 2,300 active; AID 434939; in the data active means activation above about 11%;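 further: human hepatoma DPX-2 cells expressing full-length human PXR; 0% = DMSO and 100% = reference agonist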
* hit, by the source's call; / = no result shown. Shown are actives, neighbours in structure and some others; about 4.3% of the full set was active somewhere.

SMILES	CR mimetic SO	Hep lipid drop	SR-BI DiI inh	SMARCA2 activ	AHR activator	SR-BI DiI-HDL act	AHR act confirm	PXR counter
CCCCN1CN2Cc3ccccc3C2CS1(=O)=O (configuration not stated)	/	/	/	3	/	/	/	/
CN1CCN(c2ccc3c(c2)Oc2ccccc2CN(Cc2cn(Cc4cccc(C(F)(F)F)c4)nn2)S3(=O)=O)CC1	/	/	/	-5	/	/	/	/
Oc1cccc(-c2nc3ccccc3s2)c1	102	4	0	5	86*	0	58*	12*
O/N=C/c1cc(Cl)ccc1OCc1ccccc1Cl	120	/	1	-1	106*	-1	103*	15*
Cc1cccc(NC(=O)NCc2ccc3c(c2)OCO3)c1C	94	-15	9	0	1	-9	/	/
Nc1[nH]c(C(=O)c2ccc(Br)cc2)c(-c2ccccc2Cl)c1C(=O)NCCc1c[nH]c2ccccc12	/	/	/	-5	/	/	/	/
CC(=O)/C(N=Nc1ccc(C(=O)O)cc1[N+](=O)[O-])=C(\C)O	97	38	-29	-2	-2	29	/	/
Cc1c(C)c(C)c2[nH]c(-c3ccc4c(c3)OCO4)nc2c1C	88	35	34	/	102*	-34	102*	50*
COc1ccc(C(=O)N(C)[C@H]2C[C@H]3c4[nH]c5c(-c6ccccc6)cccc5c4CCN3C(=O)[C@H]2[C@H](C)O)cc1	/	/	/	-2	/	/	/	/
COc1cccc(NC(=O)c2ccc3c(c2)OCO3)c1	96	-14	20	4	134*	-20	35	26*
COc1ccc(F)cc1C1=CC(=O)C[C@H](c2ccc3c(c2)OCO3)C1	82	/	26	-1	86*	-26	73*	112*
Cc1cccc(NC(=O)CN2C(=O)N/C(=C\c3cccn3-c3cccc(C(=O)O)c3)C2=O)c1	101	3	-30	2	1	30	/	/
COc1ccc(/C=N/NC(=O)c2cc3c(OC)ccc(OC)c3[nH]2)cc1O	81	/	38	3	21	-38	/	/
O=C(N=C1N(Cc2ccccc2)C[C@]2(C=C3CCCCC3n3c(=O)n(-c4ccccc4)c(=O)n32)N1C(=O)OCc1ccccc1)c1ccccc1 (some centres not stated)	/	/	/	-3	/	/	/	/
COc1cc(/C=N/Nc2nc3ccccc3[nH]2)cc(OC)c1O	96	-4	16	-3	81*	-16	17	6
COc1ccccc1NC(=O)c1ccc2[nH]c(C)c(C)c2c1	82	-1	81*	3	113*	-81	133*	69*
COCC(=O)Nc1c(C(=O)Nc2ccc3c(c2)OCO3)oc2ccccc12	109	-2	6	6	134*	-6	100*	48*
Nc1c(Cl)c(Cl)nc(C(=O)N/N=C/c2cccnc2)c1Cl	105	6	/	-1	86*	/	78*	40*
COc1cccc(C(=O)NC2=NCCS2)c1	110	3	-15	3	133*	15	55*	13*
Clc1nc(-c2ccccn2)nc2scc(-c3ccccc3)c12	107	-17	11	4	80*	-11	59*	25*
Cc1cc(N/C=C/C(=O)c2ccccc2)ccc1Br	99	-2	-6	7	94*	6	108*	11*
O=C(OC12CCCN(C1)/C(=C/c1cccc(Cl)c1)C2)c1cccc(F)c1 (configuration not stated)	/	/	/	2	/	/	/	/
CCOC(=O)Cc1c(C)nc2c(-c3cccc(Br)c3)cnn2c1C	98	-61	14	-3	100*	-14	116*	21*
O=C(NCC1COc2ccccc2O1)c1ccc(NC(=O)c2cccc(F)c2F)cc1 (configuration not stated)	/	/	/	-1	/	/	/	/
Cc1cccc(C)c1OCCN1CCCC1	112	-1	-3	4	95*	3	3	11*
SMILES	CR mimetic SO	Hep lipid drop	SR-BI DiI inh	SMARCA2 activ	AHR activator	SR-BI DiI-HDL act	AHR act confirm	PXR counter
C=CCn1c(=N)n(CC(=O)c2cccc([N+](=O)[O-])c2)c2ccccc21	127	0	6	-3	85*	-6	128*	58*
Fc1ccc(-c2cnn3c(-c4ccncc4)ccnc23)cc1	122	-10	13	5	135*	-13	45	27*
CCCCCCCCN1C(=O)[C@@H](CC(=O)NCC2CCCCC2)C[C@@]2(C(=O)OC)C1=C[C@H](C(C)(C)C)O[C@@H]2C	/	/	/	1	/	/	/	/
C[C@H](c1ccccc1)N1C[C@@H](COCc2ccccc2)Oc2cccc(Oc3ccc(F)cc3)c2S1(=O)=O	/	/	/	-2	/	/	/	/
C=CCO[C@H]1CN(C(=O)OC)[C@@H]2C[C@H]1Oc1ccccc12	/	/	/	-4	/	/	/	/
CCc1ccc(NC(=S)NC(=O)c2c(-c3ccccc3Cl)noc2C)cc1	94	-7	7	5	2	-7	/	/
Cn1cc(C(=O)N/N=C/c2cccc([N+](=O)[O-])c2)c2ccccc21	102	9	/	-3	99*	/	41	19*
COC(=O)c1cccc(Cn2ccc3ccc(-c4ccc5ccn(Cc6cccc(C(=O)OC)c6)c5c4)cc32)c1	/	/	/	-2	/	/	/	/
O=c1c2ccccc2sc2ccc(Cl)cc12	102	2	2	2	11	-2	/	/
Cc1cc(NC(=O)CSc2nc3c([nH]c4ccccc43)c(=O)n2-c2ccccc2F)no1	72	-8	11	0	90*	-11	70*	164*
COC(=O)[C@]12C[C@H](CC(=O)N3CCCC3)C(=O)N(CCc3ccc(OC)c(OC)c3)C1=C[C@H](COCc1ccccc1)O[C@@H]2C	/	/	/	-1	/	/	/	/
CC(=O)Nc1cccc(-c2nc3ccccc3s2)c1	101	-1	36	1	124*	-36	99*	20*
c1ccc2nc3c(nc2c1)OCC1CCCCN31 (configuration not stated)	99	/	-8	4	102*	8	104*	46*
COc1ccc(/C=N/NC(=O)c2ccn[nH]2)cc1COc1ccc(Cl)cc1	114	/	13	-1	87*	-13	-5	11*
CCn1cnc2cc(NCc3ccc(Cl)cc3)ccc21	95	-6	-1	4	99*	1	98*	32*
O=C1CCC2(CCC(c3ccccc3)CC2)N1CCO (configuration not stated)	/	/	/	-3	/	/	/	/
CN1CCc2c(sc3c2C(=O)NC(c2ccco2)N3)C1 (configuration not stated)	97	/	-8	-2	16	8	/	/
CC(C)(C)N(NC(=O)Nc1cccc(F)c1)C(=O)c1ccccc1Cl	/	/	/	-4	/	/	/	/
